ChEMBL document CHEMBL3351505, “Ultrasound-assisted synthesis of novel 1,2,3-triazoles coupled diaryl sulfone moieties by the CuAAC reaction, and biological evaluation of them as antioxidant and antimicrobial agents” (Eur J Med Chem, 2014)
In brackets after ≈: the same amount, converted by molar mass. Activity calls are given as the source filed them. No cut-off for these calls is given here.

What was measured:
Bacillus subtilis [1] = experiment: Antibacterial activity against Bacillus subtilis ATCC 6633 using 100 uL of test compound after 24 hrs by agar well diffusion method; format: functional
Summary of the method: (§1)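 Agar well diffusion. Nutrient agar was spread with bacterial suspension at 1×10⁸ CFU/mL, and 10 mm wells were cut. Wells were loaded with compound solution made at 200 mg per 1 mL DMSO. Plates were incubated 24 h at 37 °C and inhibition zones were measured. DMSO served as the negative control.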

Aspergillus niger [2] = experiment: Antifungal activity against Aspergillus niger using 100 uL of test compound after 48 hrs by agar well diffusion method; format: functional
Summary of the method: as §1, with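 “Sabouraud dextrose” for “Nutrient”, “yeast or fungal” for “bacterial”, “1×10⁶” for “1×10⁸”, “48” for “24”, “28” for “37”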

Saccharomyces cerevisiae [3] = experiment: Antifungal activity against Saccharomyces cerevisiae after 48 hrs by two fold serial dilution method; format: functional
Summary of the method: (§2)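 Two-fold serial broth dilution in a suitable broth, run only on compounds giving inhibition zones of at least 16 mm. Final concentrations were […]. Each 5 mL received 0.1 mL inoculum and was incubated 48 h at 28 °C. MIC was the lowest concentration without growth.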

Saccharomyces cerevisiae [4] = experiment: Antifungal activity against Saccharomyces cerevisiae using 100 uL of test compound after 48 hrs by agar well diffusion method; format: functional
Summary of the method: as §1, with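 “Sabouraud dextrose” for “Nutrient”, “yeast or fungal” for “bacterial”, “1×10⁶” for “1×10⁸”, “48” for “24”, “28” for “37”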

Pseudomonas aeruginosa [5] = experiment: Antibacterial activity against Pseudomonas aeruginosa ATCC 27953 after 24 hrs by two fold serial dilution method; format: functional
Micrococcus luteus [6] = experiment: Antibacterial activity against Sarcina lutea after 24 hrs by two fold serial dilution method; format: functional
Pseudomonas aeruginosa [7] = experiment: Antibacterial activity against Pseudomonas aeruginosa ATCC 27953 using 100 uL of test compound after 24 hrs by agar well diffusion method; format: functional; summary of the method: as §1
Staphylococcus aureus [8] = experiment: Antibacterial activity against Staphylococcus aureus ATCC 29213 using 100 uL of test compound after 24 hrs by agar well diffusion method; format: functional; summary of the method: as §1
Micrococcus luteus [9] = experiment: Antibacterial activity against Sarcina lutea using 100 uL of test compound after 24 hrs by agar well diffusion method; format: functional; summary of the method: as §1
Staphylococcus aureus [10] = experiment: Antibacterial activity against Staphylococcus aureus ATCC 29213 after 24 hrs by two fold serial dilution method; format: functional
Escherichia coli [11] = experiment: Antibacterial activity against Escherichia coli ATCC 25922 using 100 uL of test compound after 24 hrs by agar well diffusion method; format: functional; summary of the method: as §1
Bacillus subtilis [12] = experiment: Antibacterial activity against Bacillus subtilis ATCC 6633 after 24 hrs by two fold serial dilution method; format: functional
Klebsiella pneumoniae [13] = experiment: Antibacterial activity against Klebsiella pneumoniae ATCC 13883 after 24 hrs by two fold serial dilution method; format: functional
Aspergillus niger [14] = experiment: Antifungal activity against Aspergillus niger after 48 hrs by two fold serial dilution method; format: functional; summary of the method: as §2
Candida albicans [15] = experiment: Antifungal activity against Candida albicans NRRL Y-477 using 100 uL of test compound after 48 hrs by agar well diffusion method; format: functional
Summary of the method: as §1, with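 “Sabouraud dextrose” for “Nutrient”, “yeast or fungal” for “bacterial”, “1×10⁶” for “1×10⁸”, “48” for “24”, “28” for “37”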

[16] = Antioxidant activity assessed as DPPH free radical scavenging activity by spectrophotometric assay; format: physicochemical
Summary of the method: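 Sample solutions at several concentrations were added to 0.004% DPPH in methanol and incubated 60 min in the dark. Absorbance was read at 517 nm against a blank. Inhibition % = (A_blank − A_sample)/A_blank × 100, where the control contained all reagents except the test compound.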

Escherichia coli [17] = experiment: Antibacterial activity against Escherichia coli ATCC 25922 after 24 hrs by two fold serial dilution method; format: functional
Klebsiella pneumoniae [18] = experiment: Antibacterial activity against Klebsiella pneumoniae ATCC 13883 using 100 uL of test compound after 24 hrs by agar well diffusion method; format: functional; summary of the method: as §1
Candida albicans [19] = experiment: Antifungal activity against Candida albicans NRRL Y-477 after 48 hrs by two fold serial dilution method; format: functional; summary of the method: as §2
Priestia megaterium [20] = experiment: Antibacterial activity against Bacillus megaterium ATCC 9885 after 24 hrs by two fold serial dilution method; format: functional
Priestia megaterium [21] = experiment: Antibacterial activity against Bacillus megaterium ATCC 9885 using 100 uL of test compound after 24 hrs by agar well diffusion method; format: functional; summary of the method: as §1

SMILES | diameter of the inhibition zone (DIZ) (Bacillus subtilis [1]) | diameter of the inhibition zone (DIZ) (Aspergillus niger [2]) | MIC (Saccharomyces cerevisiae [3]) | diameter of the inhibition zone (DIZ) (Saccharomyces cerevisiae [4]) | MIC (Pseudomonas aeruginosa [5]) | MIC (Micrococcus luteus [6]) | diameter of the inhibition zone (DIZ) (Pseudomonas aeruginosa [7]) | diameter of the inhibition zone (DIZ) (Staphylococcus aureus [8]) | diameter of the inhibition zone (DIZ) (Micrococcus luteus [9]) | MIC (Staphylococcus aureus [10]) | diameter of the inhibition zone (DIZ) (Escherichia coli [11]) | MIC (Klebsiella pneumoniae [13]; ATCC 13883, 24 h) | MIC (Aspergillus niger [14]) | diameter of the inhibition zone (DIZ) (Candida albicans [15]) | IC50 [16] | MIC (Escherichia coli [17]; ATCC 25922, 24 h) | diameter of the inhibition zone (DIZ) (Klebsiella pneumoniae [18]) | MIC (Priestia megaterium [20]) | diameter of the inhibition zone (DIZ) (Priestia megaterium [21]) | MIC (Bacillus subtilis [12]; ATCC 6633, 24 h) | other results
O=S(=O)(c1ccccc1)c1ccc(C(Cc2cn(Cc3ccccc3)nn2)OCc2cn(Cc3ccccc3)nn2)cc1 (stereo not given) | 15 mm | 30 mm | 200 mg/L (≈ 339 µM) | 18 mm | 200 mg/L (≈ 339 µM) | 200 mg/L (≈ 339 µM) | 18 mm | 14 mm | 17 mm | inactive | 19 mm | 200 mg/L (≈ 339 µM) | 50 mg/L (≈ 84.6 µM) | 18 mm | 500 mg/L (≈ 846 µM) | 200 mg/L (≈ 339 µM) | 17 mm | inactive | 14 mm | – | MIC (Bacillus subtilis [12]): inactive; MIC (Candida albicans [19]; NRRL Y-477, 48 h): 200 mg/L (≈ 339 µM)
O=C(Cn1cc(CC(O)c2ccc(S(=O)(=O)c3ccccc3)cc2)nn1)c1ccccc1 (stereo not given) | 19 mm | 29 mm | inactive | inactive | 200 mg/L (≈ 447 µM) | 200 mg/L (≈ 447 µM) | 20 mm | 14 mm | 20 mm | inactive | 17 mm | 200 mg/L (≈ 447 µM) | 100 mg/L (≈ 223 µM) | 12 mm | 425 mg/L (≈ 950 µM) | 200 mg/L (≈ 447 µM) | 22 mm | inactive | inactive | 200 mg/L (≈ 447 µM) | MIC (Candida albicans [19]): inactive
CC(O)(Cc1cn(Cc2ccccc2)nn1)c1ccc(S(=O)(=O)c2ccccc2)cc1 (stereo not given) | 16 mm | 32 mm | 200 mg/L (≈ 461 µM) | 16 mm | 200 mg/L (≈ 461 µM) | 200 mg/L (≈ 461 µM) | 23 mm | 22 mm | 23 mm | – | 22 mm | 100 mg/L (≈ 231 µM) | 25 mg/L (≈ 57.7 µM) | 19 mm | 600 mg/L (≈ 1380 µM) | 200 mg/L (≈ 461 µM) | 24 mm | – | 17 mm | 200 mg/L (≈ 461 µM) | MIC (Staphylococcus aureus [10]; ATCC 29213, 24 h): 200 mg/L (≈ 461 µM); MIC (Candida albicans [19]; NRRL Y-477, 48 h): 200 mg/L (≈ 461 µM); MIC (Priestia megaterium [20]; ATCC 9885, 24 h): 200 mg/L (≈ 461 µM)
CC(O)(Cc1cn(CC(=O)c2ccc(Br)cc2)nn1)c1ccc(S(=O)(=O)c2ccccc2)cc1 (stereo not given) | 17 mm | 20 mm | inactive | 14 mm | 200 mg/L (≈ 370 µM) | inactive | 19 mm | 17 mm | inactive | – | 17 mm | 200 mg/L (≈ 370 µM) | 200 mg/L (≈ 370 µM) | 15 mm | 800 mg/L (≈ 1480 µM) | 200 mg/L (≈ 370 µM) | 19 mm | inactive | inactive | 200 mg/L (≈ 370 µM) | MIC (Staphylococcus aureus [10]; ATCC 29213, 24 h): 200 mg/L (≈ 370 µM); MIC (Candida albicans [19]): inactive
O=C(Cn1cc(CC(O)c2ccc(S(=O)(=O)c3ccccc3)cc2)nn1)c1ccc(F)cc1 (stereo not given) | 19 mm | 32 mm | inactive | inactive | 200 mg/L (≈ 430 µM) | 200 mg/L (≈ 430 µM) | 19 mm | 14 mm | 20 mm | inactive | 14 mm | – | 50 mg/L (≈ 107 µM) | 13 mm | 275 mg/L (≈ 591 µM) | – | 15 mm | – | 17 mm | 200 mg/L (≈ 430 µM) | MIC (Klebsiella pneumoniae [13]): inactive; MIC (Escherichia coli [17]): inactive; MIC (Candida albicans [19]): inactive; MIC (Priestia megaterium [20]; ATCC 9885, 24 h): 200 mg/L (≈ 430 µM)
